Values after ≈ are worked out from the molar mass of the structure shown. Active and inactive are the calls of the source. The calls are words filed in the database; no cut-off is given here.
Tests used:
Mus musculus [1] = species on record: Mus musculus; assay: Effect in mouse infected with herpes simplex virus type-1; observed effects seen; format: functional, organism-based
Mus musculus [2] = species on record: Mus musculus; assay: Effect in mouse infected with vaccinia virus; observed effects seen; format: functional, organism-based
Mus musculus [3] = species on record: Mus musculus; assay: Minimum Inhibitory concentration of the drug required for 50% inhibition of herpes simplex virus type 1 (strain E-377) -induced cytopathogenic effects in infected cell cultures.; format: functional
Mus musculus [4] = species on record: Mus musculus; assay: Minimum Inhibitory concentration of the drug required for 50% inhibition vaccinia virus (strain Lederle chorioallantoic)-induced cytopathogenic effects in infected cell cultures.; format: functional
Mus musculus [5] = species on record: Mus musculus; assay: In vitro antiviral activity against vaccinia virus (strain Lederle chorioallantoic) grown in mouse fibroblasts cells, clone L-929, expressed as VR; format: functional, Fibroblast
Mus musculus [6] = species on record: Mus musculus; assay: In vitro antiviral activity against herpes simplex virus type 1 (strain E-377) grown in mouse fibroblasts cells, clone L-929, expressed as virus rating (VR); format: functional, Fibroblast
Mus musculus [7] = species on record: Mus musculus; assay: Effect in mouse infected with herpes simplex virus type-1; observed effects diminished with time; format: functional, organism-based
Mus musculus [8] = species on record: Mus musculus; assay: Minimum Inhibitory concentration of the drug required for 50% inhibition of vaccinia virus (strain Lederle chorioallantoic) -induced cytopathogenic effects in infected cell cultures.; format: functional
Rattus norvegicus [9] = species on record: Rattus norvegicus; assay: Percent inhibition of oncogenic transformation of HL-23 virus infected rat kidney cells (NRK 153C17) at 0 uM; format: functional
Summary of the method: (§1)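 NRK 153 C1 7 rat kidney cells infected with HL-23 virus in the presence of compound at 0–4 μM. Foci were stained with Giemsa and counted per dish on day 5. % inhibition was derived from focus counts relative to the untreated dish.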

Rattus norvegicus [10] = species on record: Rattus norvegicus; assay: Percent inhibition of oncogenic transformation of HL-23 virus infected rat kidney cells (NRK 153C17) at 0.25 uM; format: functional; summary of the method: as §1
Rattus norvegicus [11] = species on record: Rattus norvegicus; assay: Percent inhibition of oncogenic transformation of HL-23 virus infected rat kidney cells (NRK 153C17) at 1 uM; format: functional; summary of the method: as §1
Rattus norvegicus [12] = species on record: Rattus norvegicus; assay: Percent inhibition of oncogenic transformation of HL-23 virus infected rat kidney cells (NRK 153C17) at 2 uM; format: functional; summary of the method: as §1
Rattus norvegicus [13] = species on record: Rattus norvegicus; assay: Percent inhibition of oncogenic transformation of HL-23 virus infected rat kidney cells (NRK 153C17) at 4 uM; format: functional; summary of the method: as §1
Rattus norvegicus [14] = species on record: Rattus norvegicus; assay: Inhibition of oncogenic transformation expressed as %control cell number on day 3 in HL-23 virus infected rat kidney cells (NRK 153C17) at 0.25 uM; format: functional
Summary of the method: (§2)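 Normal rat kidney cells (NRK 153 C1 7) infected with HL-23 virus, a C-type virus isolated from human acute myelogenous leukemia cells, and exposed to compound at 0–4 μM. Cell number determined on day 3 and expressed as % of control.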

Rattus norvegicus [15] = species on record: Rattus norvegicus; assay: Inhibition of oncogenic transformation expressed as %control cell number on day 3 in HL-23 virus infected rat kidney cells (NRK 153C17) at 0.5 uM; format: functional; summary of the method: as §2
Rattus norvegicus [16] = species on record: Rattus norvegicus; assay: Inhibition of oncogenic transformation expressed as %control cell number on day 3 in HL-23 virus infected rat kidney cells (NRK 153C17) at 1 uM; format: functional; summary of the method: as §2
Rattus norvegicus [17] = species on record: Rattus norvegicus; assay: Inhibition of oncogenic transformation expressed as %control cell number on day 3 in HL-23 virus infected rat kidney cells (NRK 153C17) at 2 uM; format: functional; summary of the method: as §2
Rattus norvegicus [18] = species on record: Rattus norvegicus; assay: Inhibition of oncogenic transformation expressed as %control cell number on day 3 in HL-23 virus infected rat kidney cells (NRK 153C17) at 4 uM; format: functional; summary of the method: as §2
Rattus norvegicus [19] = species on record: Rattus norvegicus; assay: Inhibition of oncogenic transformation was assayed by infecting normal rat kidney cells (NRK 153C17) with HL-23 virus and counting the %control cell number on day 3 at a concentration of 0 uM; format: functional; summary of the method: as §2
Rattus norvegicus [20] = species on record: Rattus norvegicus; assay: Inhibition of oncogenic transformation expressed as number of foci on day 5 in HL-23 virus infected rat kidney cells (NRK 153C17) at 0 uM; format: functional; summary of the method: as §1
Rattus norvegicus [21] = species on record: Rattus norvegicus; assay: Inhibition of oncogenic transformation expressed as number of foci on day 5 in HL-23 virus infected rat kidney cells (NRK 153C17) at 0.25 uM; format: functional; summary of the method: as §1
Rattus norvegicus [22] = species on record: Rattus norvegicus; assay: Inhibition of oncogenic transformation expressed as number of foci on day 5 in HL-23 virus infected rat kidney cells (NRK 153C17) at 0.5 uM; format: functional; summary of the method: as §1
Rattus norvegicus [23] = species on record: Rattus norvegicus; assay: Inhibition of oncogenic transformation expressed as number of foci on day 5 in HL-23 virus infected rat kidney cells (NRK 153C17) at 1 uM; format: functional; summary of the method: as §1
Rattus norvegicus [24] = species on record: Rattus norvegicus; assay: Inhibition of oncogenic transformation expressed as number of foci on day 5 in HL-23 virus infected rat kidney cells (NRK 153C17) at 2 uM; format: functional; summary of the method: as §1
Rattus norvegicus [25] = species on record: Rattus norvegicus; assay: Inhibition of oncogenic transformation expressed as number of foci on day 5 in HL-23 virus infected rat kidney cells (NRK 153C17) at 4 uM; format: functional; summary of the method: as §1
Rattus norvegicus [26] = species on record: Rattus norvegicus; assay: Percent inhibition of oncogenic transformation of HL-23 virus infected rat kidney cells (NRK 153C17) at 0.5 uM; format: functional; summary of the method: as §1
Mus musculus [27] = species on record: Mus musculus; assay: In vitro antiviral activity against herpes simplex virus type 1 (strain E-377) grown in mouse fibroblasts cells, clone L-929, expressed as virus ration (VR); format: functional, Fibroblast

Nc1ncnc2c1ncn2[C@@H]1O[C@H](CO)[C@@H](O)[C@@H]1O [VIDARABINE]
Activity (Mus musculus [1]): Active
Activity (Mus musculus [2]): Active
MIC (Mus musculus [3]): 2.1 µg/mL (≈ 7.86 µM)
MIC (Mus musculus [4]): 19.2 µg/mL (≈ 71.8 µM)
Virus rating (Mus musculus [5]): 1.2
Virus rating (Mus musculus [6]): 3.2

Nc1nccc2c1ncn2[C@@H]1C[C@H](CO)[C@@H](O)[C@H]1O [3-DEAZAARISTEROMYCIN A]
Activity (Mus musculus [7]): + to +/-
Activity (Mus musculus [2]): observed effects seen
MIC (Mus musculus [3]): 238 µg/mL (≈ 901 µM)
MIC (Mus musculus [8]): 1.9 µg/mL (≈ 7.19 µM)
Virus rating (Mus musculus [5]): 2.8
Inhibition (Rattus norvegicus [9]): 0%
inhibition at 0.25 µM (Rattus norvegicus [10]): 44%
inhibition at 1 µM (Rattus norvegicus [11]): 76%
inhibition at 2 µM (Rattus norvegicus [12]): 92%
inhibition at 4 µM (Rattus norvegicus [13]): 99%
Control cell number (Rattus norvegicus [14]): 100%
Control cell number (Rattus norvegicus [15]): 96%
Control cell number (Rattus norvegicus [16]): 81%
Control cell number (Rattus norvegicus [17]): 71%
Control cell number (Rattus norvegicus [18]): 53%
Control cell number (Rattus norvegicus [19]): 100%
No. of foci per dish (Rattus norvegicus [20]): 115
No. of foci per dish (Rattus norvegicus [21]): 64
No. of foci per dish (Rattus norvegicus [22]): 65
No. of foci per dish (Rattus norvegicus [23]): 28
No. of foci per dish (Rattus norvegicus [24]): 9
No. of foci per dish (Rattus norvegicus [25]): 1
Virus rating (Mus musculus [6]): 1.1
inhibition at 0.5 µM (Rattus norvegicus [26]): 44%

Nc1nccc2c1ncn2[C@@H]1O[C@H](CO)[C@@H](O)[C@H]1O
Virus rating (Mus musculus [27]): 0.5
